In ChEMBL document CHEMBL2040767, “Development of Polar Adenosine A2A Receptor Agonists for Inflammatory Bowel Disease: Synergism with A2B Antagonists” (ACS Med Chem Lett, 2011):

Experiments:
[1] = target: T1, Adenosine receptor A1 (Rattus norvegicus, UniProt P25099); assay: Displacement of [3H]CCPA from adenosine A1 receptor in rat brain cortex; type: tissue-based
T1 sequence (P25099 whole entry): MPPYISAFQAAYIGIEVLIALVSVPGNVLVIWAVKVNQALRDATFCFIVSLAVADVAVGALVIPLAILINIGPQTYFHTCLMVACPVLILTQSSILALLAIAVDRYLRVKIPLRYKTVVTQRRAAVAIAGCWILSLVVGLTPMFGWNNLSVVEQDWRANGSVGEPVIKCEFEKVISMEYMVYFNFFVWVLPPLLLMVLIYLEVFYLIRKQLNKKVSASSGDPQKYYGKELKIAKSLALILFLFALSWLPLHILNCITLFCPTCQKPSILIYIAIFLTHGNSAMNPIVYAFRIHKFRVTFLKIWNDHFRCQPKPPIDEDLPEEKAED

[2] = target: T2, Adenosine receptor A2a (Rattus norvegicus, UniProt P30543); assay: Displacement of [3H]MSX-2 from adenosine A2A receptor in rat brain striatum; type: tissue-based
[3] = target: T3, Adenosine receptor A2a (Homo sapiens, UniProt P29274); assay: Displacement of [3H]CGS21680 from human recombinant adenosine A2A receptor
[4] = target: T4, Adenosine receptor A3 (Homo sapiens, UniProt P0DMS8); assay: Displacement of [3H]PSB-11 from human recombinant adenosine A3 receptor expressed in CHO cells; type: cell-based
T4 sequence (P0DMS8 whole entry): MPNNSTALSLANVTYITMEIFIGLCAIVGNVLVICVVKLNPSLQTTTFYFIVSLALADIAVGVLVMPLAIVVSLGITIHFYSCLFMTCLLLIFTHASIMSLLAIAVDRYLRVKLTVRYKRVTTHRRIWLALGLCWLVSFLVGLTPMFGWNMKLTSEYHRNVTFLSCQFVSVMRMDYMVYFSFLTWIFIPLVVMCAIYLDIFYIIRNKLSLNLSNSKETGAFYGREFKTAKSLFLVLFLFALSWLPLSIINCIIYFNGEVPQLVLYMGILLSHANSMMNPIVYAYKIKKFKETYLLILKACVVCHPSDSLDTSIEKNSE
Procedure, shortened: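 Competition binding at human recombinant A3 receptor with [3H]PSB-11 as radioligand; Ki reported as mean ± SEM from three experiments.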

[5] = target: T5, Adenosine receptor A1 (Homo sapiens, UniProt P30542); assay: Displacement of [3H]CCPA from human recombinant adenosine A1 receptor
T5 sequence (P30542 whole entry): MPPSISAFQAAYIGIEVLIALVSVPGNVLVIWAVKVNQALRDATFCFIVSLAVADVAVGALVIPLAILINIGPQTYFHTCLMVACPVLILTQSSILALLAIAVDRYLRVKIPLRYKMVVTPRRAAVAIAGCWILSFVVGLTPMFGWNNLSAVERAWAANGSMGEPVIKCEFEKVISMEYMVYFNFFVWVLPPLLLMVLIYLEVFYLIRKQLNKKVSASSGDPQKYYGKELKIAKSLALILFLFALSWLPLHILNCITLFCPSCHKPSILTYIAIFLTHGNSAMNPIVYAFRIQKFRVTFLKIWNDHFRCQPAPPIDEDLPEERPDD

[6] = target: T2, Adenosine receptor A2a; assay: Displacement of [3H]CGS21680 from adenosine A2A receptor in rat brain striatum; type: tissue-based
[7] = target: T6, Adenosine receptor A2b (Homo sapiens, UniProt P29275); assay: Displacement of [3H]PSB-603 from human recombinant adenosine A2B receptor expressed in CHO cells after 75 mins by liquid scintillation assay; type: cell-based
T6 sequence (P29275 whole entry): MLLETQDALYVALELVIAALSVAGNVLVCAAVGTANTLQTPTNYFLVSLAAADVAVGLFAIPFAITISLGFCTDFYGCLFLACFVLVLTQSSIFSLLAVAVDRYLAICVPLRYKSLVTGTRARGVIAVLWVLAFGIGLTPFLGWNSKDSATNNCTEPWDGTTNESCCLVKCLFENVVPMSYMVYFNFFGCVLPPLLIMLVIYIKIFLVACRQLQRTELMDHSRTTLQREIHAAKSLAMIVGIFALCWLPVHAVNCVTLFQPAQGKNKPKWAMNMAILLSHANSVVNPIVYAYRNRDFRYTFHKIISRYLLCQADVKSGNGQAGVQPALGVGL

[8] = target: T4, Adenosine receptor A3; assay: Displacement of [3H]NECA from human recombinant adenosine A3 receptor
[9] = target: T3, Adenosine receptor A2a; assay: Agonist activity at human adenosine A2A receptor expressed in CHO-K1 cells by cAMP accumulation assay; type: functional, cell-based
[10] = target: T7, Adenosine receptor A2b (Rattus norvegicus) (UniProt P29276); assay: Antagonist activity at adenosine A2B receptor in Wistar rat ileum/jejunum segment assessed as reversal of TNBS-induced inhibition of Ach-induced contraction at 10 uM after 30 mins; type: functional, tissue-based; set-up: scale not given: the % may be the effect or the level left
T7 sequence (whole entry): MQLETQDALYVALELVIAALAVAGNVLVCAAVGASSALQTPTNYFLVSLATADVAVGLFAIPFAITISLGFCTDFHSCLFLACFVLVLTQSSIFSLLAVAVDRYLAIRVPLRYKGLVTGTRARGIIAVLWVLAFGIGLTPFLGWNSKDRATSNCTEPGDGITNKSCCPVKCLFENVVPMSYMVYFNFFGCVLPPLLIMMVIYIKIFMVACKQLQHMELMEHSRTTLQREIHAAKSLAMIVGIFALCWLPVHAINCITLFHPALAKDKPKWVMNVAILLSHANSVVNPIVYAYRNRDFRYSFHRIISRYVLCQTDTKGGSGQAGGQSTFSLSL
Procedure, shortened: (§1)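 Ex vivo rat ileum/jejunum segments; contractions evoked by acetylcholine 1 mM, expressed as % of Ach contraction without drug (100%). Acute inflammation induced by TNBS 10 mM, with the A2B antagonist (1–100 μM) preincubated alongside TNBS. Means ± SEM of seven experiments.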

[11] = target: T7, Adenosine receptor A2b (Rattus norvegicus); assay: Antagonist activity at adenosine A2B receptor in Wistar rat ileum/jejunum segment assessed as reversal of TNBS-induced inhibition of Ach-induced contraction at 100 uM after 30 mins; type: functional, tissue-based; set-up: scale not given: the % may be the effect or the level left; procedure, shortened: as §1
[12] = target: T7, Adenosine receptor A2b (Rattus norvegicus); assay: Antagonist activity at adenosine A2B receptor in Wistar rat ileum/jejunum segment assessed as reversal of TNBS-induced inhibition of Ach-induced contraction after 30 mins; type: functional, tissue-based; procedure, shortened: as §1

T2 sequence (P30543 whole entry): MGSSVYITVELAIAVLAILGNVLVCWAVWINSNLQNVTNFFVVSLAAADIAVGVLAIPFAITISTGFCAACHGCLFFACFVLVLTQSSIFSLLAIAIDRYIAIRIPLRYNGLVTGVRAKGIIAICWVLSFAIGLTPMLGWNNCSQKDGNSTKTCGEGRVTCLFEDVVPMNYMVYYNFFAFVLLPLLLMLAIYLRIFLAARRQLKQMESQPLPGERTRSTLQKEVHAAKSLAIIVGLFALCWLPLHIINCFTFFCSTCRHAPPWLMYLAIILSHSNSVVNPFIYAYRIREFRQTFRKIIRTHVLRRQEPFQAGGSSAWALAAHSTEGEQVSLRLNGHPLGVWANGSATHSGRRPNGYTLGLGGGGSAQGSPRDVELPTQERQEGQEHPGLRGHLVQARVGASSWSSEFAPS
T3 sequence (P29274 whole entry): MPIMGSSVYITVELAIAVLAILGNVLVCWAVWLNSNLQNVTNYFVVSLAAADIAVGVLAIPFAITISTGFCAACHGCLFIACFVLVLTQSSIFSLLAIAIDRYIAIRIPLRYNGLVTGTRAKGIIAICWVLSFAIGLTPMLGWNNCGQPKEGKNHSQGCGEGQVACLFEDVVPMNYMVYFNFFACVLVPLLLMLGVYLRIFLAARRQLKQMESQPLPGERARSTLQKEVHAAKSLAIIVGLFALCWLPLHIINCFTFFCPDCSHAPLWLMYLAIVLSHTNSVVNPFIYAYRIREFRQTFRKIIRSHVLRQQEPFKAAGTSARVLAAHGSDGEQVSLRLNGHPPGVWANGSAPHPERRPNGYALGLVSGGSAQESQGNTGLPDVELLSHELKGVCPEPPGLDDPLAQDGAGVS

Ki [1] | Ki [2] | Ki [3] | Ki [4] | Ki [5] | Ki [6] | Ki [7] | Ki [8] | EC50 [9] | Activity [10] | Activity [11] | Activity [12] | Structure (SMILES)
1.93 µM | > 10 µM | > 10 µM | > 10 µM |  |  |  |  |  |  |  |  | Nc1nc(SCC(=O)O)nc2c1ncn2[C@@H]1O[C@H](CO)[C@@H](O)[C@H]1O
1.8 µM |  | > 10 µM | > 10 µM | 0.545 µM | > 10 µM |  |  |  |  |  |  | Nc1nc(S(=O)(=O)CCc2ccc(S(=O)(=O)O)cc2)nc2c1ncn2[C@@H]1O[C@H](CO)[C@@H](O)[C@H]1O
1.01 µM |  | ≥ 10 µM | > 10 µM | 0.404 µM | 0.152 µM | > 10 µM | > 1 µM |  |  |  |  | Nc1nc(SCCc2ccc(C(=O)O)cc2)nc2c1ncn2[C@@H]1O[C@H](CO)[C@@H](O)[C@H]1O

Further lines, the molecule ahead of its results:

Structure (SMILES) | Ki [1] | Ki [2] | Ki [3] | Ki [4] | Ki [5] | Ki [6] | Ki [7] | Ki [8] | EC50 [9] | Activity [10] | Activity [11] | Activity [12]
Nc1nc(SCCc2ccc(S(=O)(=O)O)cc2)nc2c1ncn2[C@@H]1O[C@H](CO)[C@@H](O)[C@H]1O | ≥ 10 µM |  | 0.36 µM | > 10 µM | 0.541 µM | 0.0444 µM | > 10 µM | > 1 µM | 0.117 µM |  |  | 
CCCn1c(=O)[nH]c2nc(-c3ccc(S(=O)(=O)N4CCN(Cc5ccccc5)CC4)cc3)[nH]c2c1=O |  |  |  |  |  |  |  |  |  | 53.3% | 86.1% | Dose-dependent effect
